Test results taken from ChEMBL document CHEMBL1139893, “Triterpene glycosides from the flower petals of sunflower (Helianthus annuus) and their anti-inflammatory activity” (2007).

Key:
Mus musculus [1] = assay: Antiinflammatory activity in ICR mouse assessed as inhibition of TPA-induced edema per ear applied topically 30 mins before TPA treatment; assay type: functional
Outline: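 Female SPF ICR mice. TPA (1.7 nmol, 1 µg) in 20 µL acetone was applied to the right ear only, 10 µL to each of the inner and outer surfaces. Sample or vehicle (CHCl3-MeOH 1:1, 20 µL) was applied topically about 30 min beforehand. Ear thickness was read with a pocket gauge before and 6 h after TPA. ID50 came from probit-graphic interpolation across four dose levels, five mice each.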

Mus musculus [2] = assay: Inhibitory ratio of TPA-induced edema in presence of drug to TPA-induced edema in ICR mouse; assay type: functional
Outline: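 Topical sample at 1.0 mg/ear, or CHCl3-MeOH (1:1, 20 µL) vehicle control, given about 30 min before TPA (1.7 nmol in 20 µL acetone) on the right ear of female ICR mice. Ear thickness was gauged before and 6 h after TPA. InhR = [(Edema A − Edema B)/Edema A] × 100. Mean of five mice, Student's t-test.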

Question: Which results are given for `COc1ccc2c(c1)c(CC(=O)O)c(C)n2C(=O)c1ccc(Cl)cc1` [INDOMETHACIN]?
Answer: ID50 (Mus musculus [1]): 838 nmol; Ratio (Mus musculus [2]): 96%

Question: For `C[C@@H]1O[C@@H](O[C@H]2[C@H](O[C@H]3CC[C@]4(C)[C@H]5CC=C6[C@@H]7CC(C)(C)CC[C@]7(C(=O)O[C@@H]7OC[C@H](O)[C@H](O)[C@H]7O[C@@H]7O[C@@H](C)[C@H](O[C@@H]8O[C@H](CO)[C@@H](O)[C@H](O)[C@H]8O)[C@@H](O)[C@H]7O)CC[C@@]6(C)[C@]5(C)CC[C@H]4C3(C)C)O[C@H](CO)[C@@H](O[C@@H]3OC[C@@H](O)[C@H](O)[C@H]3O)[C@@H]2O)[C@H](O)[C@H](O)[C@H]1O` [HELIANTHOSIDE 1], which ID50 (Mus musculus [1]) is on record?
Answer: 144 nmol

Question: And the Ratio (Mus musculus [2])?
Answer: 71%

Question: `C[C@@H]1O[C@@H](O[C@H]2[C@H](O[C@H]3CC[C@]4(C)[C@H]5CC=C6[C@@H]7CC(C)(C)CC[C@]7(C(=O)O[C@@H]7O[C@H](CO)[C@@H](O)[C@H](O)[C@H]7O[C@@H]7O[C@@H](C)[C@H](O[C@@H]8O[C@H](CO)[C@@H](O)[C@H](O)[C@H]8O)[C@@H](O)[C@H]7O)[C@H](O)C[C@@]6(C)[C@]5(C)CC[C@H]4C3(C)C)O[C@H](CO)[C@@H](O[C@@H]3OC[C@@H](O)[C@H](O)[C@H]3O)[C@@H]2O)[C@H](O)[C@H](O)[C@H]1O` [HELIANTHOSIDE 3] was tested. Which ID50 (Mus musculus [1]) did it give?
Answer: 156 nmol

Question: And the Ratio (Mus musculus [2])?
Answer: 73%

Question: What does the source list for `C[C@@H]1O[C@@H](O[C@@H]2[C@@H](O)[C@H](O[C@H]3CC[C@@]4(C)[C@@H](CC[C@]5(C)[C@@H]4CC=C4[C@@H]6CC(C)(C)CC[C@]6(C(=O)O[C@@H]6OC[C@@H](O)[C@H](O)[C@H]6O[C@@H]6O[C@@H](C)[C@H](O[C@@H]7O[C@H](CO)[C@@H](O)[C@H](O)[C@H]7O)[C@@H](O)[C@H]6O)[C@H](O)C[C@]45C)[C@]3(C)CO)O[C@H](CO)[C@H]2O[C@@H]2OC[C@@H](O)[C@H](O)[C@H]2O)[C@H](O)[C@H](O)[C@H]1O` [HELIANTHOSIDE 4]?
Answer: ID50 (Mus musculus [1]): 262 nmol; Ratio (Mus musculus [2]): 75%

Question: Which ID50 (Mus musculus [1]) does the source give for `C[C@@H]1O[C@@H](O[C@@H]2[C@@H](O)[C@H](O[C@H]3CC[C@]4(C)[C@H]5CC=C6[C@@H]7CC(C)(C)CC[C@]7(C(=O)O[C@@H]7O[C@H](CO)[C@@H](O)[C@H](O)[C@H]7O[C@@H]7O[C@@H](C)[C@H](O)[C@@H](O)[C@H]7O)[C@H](O)C[C@@]6(C)[C@]5(C)CC[C@H]4C3(C)C)O[C@H](CO)[C@H]2O[C@@H]2OC[C@@H](O)[C@H](O)[C@H]2O)[C@H](O)[C@H](O)[C@H]1O` [HELIANTHOSIDE 5] here?
Answer: 155 nmol

Question: What about the Ratio (Mus musculus [2]) of the same compound?
Answer: 63%

Question: Which results are given for `C[C@@H]1O[C@@H](O[C@H]2CC[C@]3(C)[C@H]4CC=C5[C@@H]6CC(C)(C)CC[C@]6(C(=O)OC6OC[C@@H](O)[C@@H](O)[C@@H]6O[C@@H]6O[C@@H](C)[C@H](O[C@@H]7O[C@H](CO)[C@@H](O)[C@H](O)[C@H]7O)[C@@H](O)[C@H]6O)[C@H](O)C[C@@]5(C)[C@]4(C)CC[C@H]3C2(C)C)[C@H](O)[C@H](O)[C@H]1OC1OC[C@@H](O)[C@H](O)[C@H]1O` (stereo partly specified) [HELIANTHOSIDE B]?
Answer: ID50 (Mus musculus [1]): 65 nmol; Ratio (Mus musculus [2]): 80%

Question: For `C[C@]12CCC(=O)C=C1CC[C@@H]1[C@@H]2[C@@H](O)C[C@@]2(C)[C@H]1CC[C@]2(O)C(=O)CO` [HYDROCORTISONE], which ID50 (Mus musculus [1]) is on record?
Answer: 83 nmol

Question: What about the Ratio (Mus musculus [2]) of the same compound?
Answer: 99%

Question: Which results are given for `C[C@@H]1O[C@@H](O[C@@H]2[C@@H](O)[C@H](O[C@H]3CC[C@]4(C)[C@H]5CC=C6[C@@H]7CC(C)(C)CC[C@]7(C(=O)O[C@@H]7OC[C@H](O)[C@H](O)[C@H]7O[C@@H]7O[C@@H](C)[C@H](O[C@@H]8O[C@H](CO)[C@@H](O)[C@H](O)[C@H]8O)[C@@H](O)[C@H]7O)[C@H](O)C[C@@]6(C)[C@]5(C)CC[C@H]4C3(C)C)O[C@H](CO)[C@H]2O[C@@H]2OC[C@@H](O)[C@H](O)[C@H]2O)[C@H](O)[C@H](O)[C@H]1O` [HELIANTHOSIDE 2]?
Answer: ID50 (Mus musculus [1]): 135 nmol; Ratio (Mus musculus [2]): 77%
